Data: ChEMBL document CHEMBL1144197, “Synthesis of 5-(1-H or 1-alkyl-5-oxopyrrolidin-3-yl)-8-hydroxy-[1,6]-naphthyridine-7-carboxamide inhibitors of HIV-1 integrase” (Bioorg Med Chem Lett, 2008)

Legend:
[1] = Protein binding in human plasma at pH 7.4; format: ADME, cell-free; details: read-out: PPB (converted)
How it was run: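 Binding to human plasma (primarily albumin) measured by HPLC with UV detection, in pH 7.4 buffer at room temperature. Each value is the average of three determinations.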

[2] = test system: Human immunodeficiency virus 1; experiment: Antiviral activity against HIV1 3b in human MT4 cells assessed as decrease in HIV1 p24 core antigen in presence of 10% fetal bovine serum; format: functional
How it was run: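 HIV-1 IIIb replication in MT-4 human T-lymphoid cells, cultured with 10% FBS across increasing inhibitor concentrations. Read-out is the decrease in p24 core antigen. IC95 is the concentration giving 95% inhibition of viral growth relative to control.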

[3] = Partition coefficient, log P at pH 7.4; format: physicochemical; details: octanol/water
How it was run: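 A methanol solution of compound is partitioned between octanol and pH 7.4 KH2PO4/NaOH aqueous buffer, and both layers are quantified by HPLC-UV. Log P = log[(octanol area × octanol dilution)/(buffer area × buffer dilution)].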

[4] = test system: Human immunodeficiency virus 1; experiment: Antiviral activity against HIV1 3b in human MT4 cells assessed as decrease in HIV1 p24 core antigen in presence of 50% normal human serum
[5] = biological target: Human immunodeficiency virus type 1 integrase (Human immunodeficiency virus 1, UniProt Q7ZJM1); experiment: Inhibition of recombinant HIV1 integrase strand transfer activity using immobilized DNA substrate
How it was run: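 Recombinant HIV integrase (100 nM) preassembled on immobilized oligonucleotides, with 0.5 nM DNA, in a strand transfer read-out. Values are means of at least two experiments. The lower limit of accuracy is about 5 nM, with SD approximately twofold.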

[6] = Half life in rat at 2 mg/kg, iv; format: ADME, organism-based; set-up: dose 2 mg/kg, route intravenous; details: in vivo
How it was run: (§1)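 Intravenous dosing in DMSO at 2 mg/kg.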

[7] = Clearance in rat at 2 mg/kg, iv; format: ADME, organism-based; set-up: dose 2 mg/kg, route intravenous; details: in vivo; how it was run: as §1
[8] = Oral bioavailability in rat at 10 mg/kg; format: ADME, organism-based; details: in vivo
How it was run: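 Oral dosing in 1% methylcellulose at 10 mg/kg.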

Chain of Human immunodeficiency virus type 1 integrase (Q7ZJM1 whole entry): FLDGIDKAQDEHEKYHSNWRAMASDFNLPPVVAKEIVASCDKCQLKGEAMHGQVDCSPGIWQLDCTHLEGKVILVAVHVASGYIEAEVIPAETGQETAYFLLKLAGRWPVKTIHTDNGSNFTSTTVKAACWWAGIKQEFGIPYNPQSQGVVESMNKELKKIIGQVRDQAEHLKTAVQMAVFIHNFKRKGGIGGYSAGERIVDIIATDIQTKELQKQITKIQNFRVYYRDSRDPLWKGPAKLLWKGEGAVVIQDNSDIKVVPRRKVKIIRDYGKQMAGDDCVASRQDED

fraction unbound [1] | logD [3] | IC50 [5] | half-life [6] | clearance [7] | bioavailability [8] | Structure (SMILES) | IC95 [2] | Antiviral potency (p24 reduction) [4]
0.052 | 1.8 | 33 nM |  |  |  | CN(C)C(=O)CN1CC(c2nc(C(=O)NCc3ccc(F)cc3)c(O)c3ncccc23)CC1=O (stereo not given) | 31 nM | 63 nM
 |  |  | 1.3 h | 2.5 mL/min/kg | 65% | CN1CC(c2nc(C(=O)NCc3ccc(F)cc3)c([O-])c3ncccc23)CC1=O.[Na+] (stereo not given) |  | 
0.011 | 2.7 | 14 nM |  |  |  | CCN1CC(c2nc(C(=O)NCc3ccc(F)cc3)c(O)c3ncccc23)CC1=O (stereo not given) | 16 nM | 125 nM
0.04 | 1.9 | 26 nM |  |  |  | CCN1CC(c2nc(C(=O)NCc3ccc(F)cc3S(C)(=O)=O)c(O)c3ncccc23)CC1=O (stereo not given) | 38 nM | 81 nM
 |  |  | 3.4 h | 23.4 mL/min/kg | 5% | CN(C)C(=O)CN1CC(c2nc(C(=O)NCc3ccc(F)cc3)c([O-])c3ncccc23)CC1=O.[Na+] (stereo not given) |  | 
0.022 | 2.7 | 40 nM |  |  |  | CC(C)N1CC(c2nc(C(=O)NCc3ccc(F)cc3)c(O)c3ncccc23)CC1=O (stereo not given) | 31 nM | 125 nM
0.008 |  |  |  |  |  | O=C(NCc1ccc(F)cc1)c1ncc2cccnc2c1O | 1250 nM | 5000 nM
0.012 | 2.3 | 20 nM |  |  |  | CN1CC(c2nc(C(=O)NCc3ccc(F)cc3)c(O)c3ncccc23)CC1=O (stereo not given) | 31 nM | 125 nM
0.03 | 1.6 | 123 nM | 0.67 h | 17.2 mL/min/kg | 4% | CN1CC(c2nc(C(=O)NCc3ccc(F)cc3S(C)(=O)=O)c(O)c3ncccc23)CC1=O (stereo not given) | 31 nM | 63 nM
 |  | 24 nM |  |  |  | O=C1CC(c2nc(C(=O)NCc3ccc(F)cc3)c(O)c3ncccc23)CN1 (stereo not given) | 42 nM | 83 nM
